Experimental data from ChEMBL document CHEMBL1221266, “Synthesis and SAR of novel, 4-(phenylsulfamoyl)phenylacetamide mGlu4 positive allosteric modulators (PAMs) identified by functional high-throughput screening (HTS)” (Bioorg Med Chem Lett, 2010).

Key:
[1] = target: T1, Metabotropic glutamate receptor 4 (Homo sapiens, UniProt Q14833); test: Positive allosteric modulation of human mGlu4 receptor expressed in CHO cells assessed as potentiation of glutamate-induced calcium mobilization; type: functional, cell-based
How it was run: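 Human mGlu4 co-expressed with the chimeric G protein Gqi5 in CHO cells. Compounds were tested in the presence of an EC20 glutamate concentration as 1:3 serial dilutions starting at 30 μM. Values are the mean of triplicates run on one day. For % PHCCC, each compound's maximal response was divided by the response to the control PAM PHCCC measured that same day.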

[2] = target: T1, Metabotropic glutamate receptor 4; test: Positive allosteric modulation of human mGlu4 receptor expressed in CHO cells assessed as potentiation of glutamate-induced calcium mobilization relative to PHCCC; type: functional, cell-based
How it was run: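 Human mGlu4/Gqi5 CHO cells with an EC20 concentration of glutamate; compounds tested in 1:3 serial dilutions from 30 μM, in triplicate on one day. The maximal response elicited by each compound was divided by the response to the control PAM PHCCC measured on the same day.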

[3] = target: T1, Metabotropic glutamate receptor 4; test: Positive allosteric modulation of human mGlu4 receptor expressed in CHO cells assessed as potentiation of glutamate-induced calcium mobilization at > 30 uM; type: functional, cell-based
[4] = Metabolic stability in rat liver microsomes assessed as compound remaining after 60 mins; type: ADME, Microsome; details: read-out: Stability
[5] = species on record: Homo sapiens; test: Fraction unbound in human plasma
[6] = Metabolic stability in human liver microsomes assessed as compound remaining after 60 mins; type: ADME, Microsome; details: read-out: Stability
[7] = Fraction unbound in rat plasma; type: ADME, cell-free

T1 sequence (Q14833 whole entry): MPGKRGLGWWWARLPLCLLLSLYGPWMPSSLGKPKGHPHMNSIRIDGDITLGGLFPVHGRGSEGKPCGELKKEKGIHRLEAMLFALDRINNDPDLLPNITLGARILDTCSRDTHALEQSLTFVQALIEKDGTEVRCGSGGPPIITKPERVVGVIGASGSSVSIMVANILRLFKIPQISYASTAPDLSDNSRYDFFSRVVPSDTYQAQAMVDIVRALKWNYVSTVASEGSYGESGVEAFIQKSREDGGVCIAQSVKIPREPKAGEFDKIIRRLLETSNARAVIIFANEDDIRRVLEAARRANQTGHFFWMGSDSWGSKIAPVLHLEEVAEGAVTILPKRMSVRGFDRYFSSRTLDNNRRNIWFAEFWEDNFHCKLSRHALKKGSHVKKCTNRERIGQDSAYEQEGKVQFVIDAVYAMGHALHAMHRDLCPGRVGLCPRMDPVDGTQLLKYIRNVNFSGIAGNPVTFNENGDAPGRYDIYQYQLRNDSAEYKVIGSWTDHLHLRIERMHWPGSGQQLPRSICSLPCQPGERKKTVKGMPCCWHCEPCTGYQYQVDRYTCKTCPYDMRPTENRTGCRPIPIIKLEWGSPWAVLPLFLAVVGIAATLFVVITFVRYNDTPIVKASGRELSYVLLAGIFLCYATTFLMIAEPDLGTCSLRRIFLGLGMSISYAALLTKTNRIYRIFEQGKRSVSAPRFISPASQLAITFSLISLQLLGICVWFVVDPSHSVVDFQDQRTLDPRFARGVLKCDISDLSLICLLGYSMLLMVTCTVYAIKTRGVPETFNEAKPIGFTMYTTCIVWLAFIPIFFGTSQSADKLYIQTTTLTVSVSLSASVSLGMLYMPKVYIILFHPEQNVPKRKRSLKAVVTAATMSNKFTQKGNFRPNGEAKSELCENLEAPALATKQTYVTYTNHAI

SMILES | EC50 [1] [µM] | Emax [2] [%] | EC50 [3] | remaining at 1 h [4] [%] | fraction unbound [5] | remaining at 1 h [6] [%] | fraction unbound [7]
COCCNS(=O)(=O)c1ccc(NC(=O)c2ccccn2)cc1 | > 10 | 22.1 | – | – | – | – | –
O=C(Nc1ccc(S(=O)(=O)N2CCc3ccccc32)cc1)c1ccccn1 | – | 12 | Not Active | – | – | – | –
O=C(Nc1ccc(S(=O)(=O)N2CCCC2)cc1)c1ccccn1 | – | 15.4 | Not Active | – | – | – | –
COc1cccc(C(=O)Nc2ccc(S(=O)(=O)Nc3ccccc3Cl)cc2)n1 | – | 8.6 | Not Active | – | – | – | –
O=C(Nc1ccc(S(=O)(=O)Nc2ccccc2Cl)cc1)c1nccs1 | 0.0774 | 79.4 | – | 1.2 | 0.001 | 0.84 | 0.001
O=C(Nc1ccc(S(=O)(=O)Nc2ccccc2F)cc1)c1ccccn1 | 0.206 | 91.7 | – | – | – | – | –
O=C(Nc1ccc(S(=O)(=O)NCC2CC2)cc1)c1ccccn1 | > 5 | 70.2 | – | – | – | – | –
O=C(Nc1ccc(S(=O)(=O)Nc2ccccc2Cl)c(Cl)c1)c1ccccn1 | 0.0198 | 102 | – | 0.02 | – | 0.63 | –
CN(c1ccccc1Cl)S(=O)(=O)c1ccc(NC(=O)c2ccncn2)cc1 | 0.99 | 31.1 | – | 3.3 | 0.017 | 2.5 | 0.027
O=C(Nc1ccc(S(=O)(=O)NC2CCC2)cc1)c1ccccn1 | > 5 | 64.4 | – | – | – | – | –
O=C(Nc1ccc(S(=O)(=O)NC2CC2)cc1)c1ccccn1 | > 10 | 23.7 | – | – | – | – | –
O=C(Nc1ccc(S(=O)(=O)NC2CCCCC2)cc1)c1ccccn1 | 1.03 | 63.1 | – | – | – | – | –
O=C(Nc1ccc(S(=O)(=O)Cc2ccccc2Cl)cc1)c1ccccn1 | – | 46.3 | – | – | – | – | –
O=C(Nc1ccc(S(=O)(=O)Nc2ccccc2Cl)cc1)c1ccsc1 | 0.269 | 54.2 | – | – | – | – | –
COc1ccccc1NS(=O)(=O)c1ccc(NC(=O)c2ccccn2)cc1OC | 0.132 | 112 | – | 0.05 | 0.003 | 1.3 | 0.127
O=C(Nc1ccc(S(=O)(=O)Nc2cc(F)ccc2F)cc1)c1ccccn1 | 0.325 | 87.6 | – | – | – | – | –
CC1CCN(S(=O)(=O)c2ccc(NC(=O)c3ccccn3)cc2)CC1 | 0.372 | 35.8 | – | – | – | – | –
Cc1cc(C)c(NS(=O)(=O)c2ccc(NC(=O)c3ccco3)cc2)c(C)c1 | 5.96 | 52 | – | 93.3 | 0.022 | – | 0.082
O=C(Nc1ccc(S(=O)(=O)Nc2ccccc2Cl)cc1Cl)c1ccccn1 | – | 8.1 | Not Active | – | – | – | –
O=C(Nc1ccc(S(=O)(=O)Nc2ccccc2)cc1)c1ccccn1 | 0.177 | 69.2 | – | – | – | – | –
CN(c1ccccc1Cl)S(=O)(=O)c1ccc(NC(=O)c2nccs2)cc1 | 0.686 | 25.4 | – | 0.08 | 0.005 | 0.1 | 0.37
O=C(Nc1ccc(S(=O)(=O)Nc2ccccc2Cl)cc1)c1ccccn1 | 0.027 | 88.2 | – | 0.02 | 0.001 | 0.02 | 0.003
O=C(Nc1ccc(Cl)c(S(=O)(=O)Nc2ccccc2Cl)c1)c1ccccn1 | 0.731 | 54.9 | – | 0.05 | – | 11.9 | –
O=C(Nc1ccc(S(=O)(=O)Nc2ccccc2Cl)cc1)c1cccc(F)n1 | 0.122 | 90 | – | – | – | – | –
O=C(Nc1ccc(S(=O)(=O)Nc2ccc(F)c(Cl)c2)cc1)c1ccccn1 | – | 19.8 | Not Active | – | – | – | –
O=C(Nc1ccc(S(=O)(=O)Nc2ccccc2Cl)cc1)c1ccncn1 | 0.478 | 103 | – | – | – | – | –
O=C(Nc1ccc(S(=O)(=O)Nc2ccc(Cl)c(C(F)(F)F)c2)cc1)c1ccccn1 | – | 19.5 | Not Active | – | – | – | –
Cc1cc(C)c(NS(=O)(=O)c2ccc(NC(=O)c3ccccn3)cc2)c(C)c1 | 0.159 | 60.5 | – | 25.8 | 0.001 | – | 0.003
O=C(Nc1ccc(CS(=O)(=O)c2ccccc2Cl)cc1)c1ccccn1 | 2.17 | 46.5 | – | – | – | – | –
